Source: ChEMBL document CHEMBL1154044, “5-Nitro-2-furyl derivative actives against Trypanosoma cruzi: preliminary in vivo studies” (Eur J Med Chem, 2009)
The source made the active and inactive calls. The rule behind the calls is not given here.

How the values were obtained:
Mus musculus [1] = test: Toxicity in CD1 mouse heart at 450 mg/kg, po after 3 days by histological study; type: organism-based; set-up: dose 450 mg/kg, route oral; conditions: in vivo, 72 h
Method in brief: (§1)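 Healthy female CD1 mice (20–22 g), 5–7 per group, given a single oral (intragastric) or i.p. dose in saline:Tween 80 (4:1) vehicle. Sacrificed on day 3 after ether anaesthesia. Organs fixed in 10% aqueous formalin for histology. Scored against untreated animals from no change to +++ (many changes).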

Mus musculus [2] = test: Toxicity in CD1 mouse heart at 300 mg/kg, ip after 3 days by histological study; type: organism-based; set-up: dose 300 mg/kg, route intraperitoneal; conditions: in vivo, 72 h; method in brief: as §1
Mus musculus [3] = test: Toxicity in CD1 mouse lung at 450 mg/kg, po after 3 days by histological study; type: organism-based; set-up: dose 450 mg/kg, route oral; conditions: in vivo, 72 h; method in brief: as §1
Mus musculus [4] = test: Toxicity in CD1 mouse lung at 300 mg/kg, ip after 3 days by histological study; type: organism-based; set-up: dose 300 mg/kg, route intraperitoneal; conditions: in vivo, 72 h; method in brief: as §1
Mus musculus [5] = test: Toxicity in CD1 mouse brain at 450 mg/kg, po after 3 days by histological study; type: organism-based; set-up: dose 450 mg/kg, route oral; conditions: in vivo, 72 h; method in brief: as §1
Mus musculus [6] = test: Toxicity in CD1 mouse brain at 300 mg/kg, ip after 3 days by histological study; type: organism-based; set-up: dose 300 mg/kg, route intraperitoneal; conditions: in vivo, 72 h; method in brief: as §1
Trypanosoma cruzi [7] = test: Antitrypanosomal activity against Trypanosoma cruzi infected in po dosed CD1 mouse assessed as prevention of inflammatory infiltrates in heart administered daily for 14 days measured on day 45; type: functional, organism-based
Method in brief: (§2)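 T. cruzi, a Uruguayan patient isolate, was inoculated intradermally into 2-month-old female CD1 mice (20–22 g). Dosing began on day 15 after parasitaemia was observed. Drugs were suspended in saline:Tween 80 (4:1) and given by intragastric syringe once daily for 14 days, with untreated controls. On day 45 after treatment start, heart and muscle sections were scored by two independent observers for amastigotes and inflammatory infiltrates. Groups had 5–7 mice.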

Trypanosoma cruzi [8] = test: Antitrypanosomal activity against Trypanosoma cruzi infected in po dosed CD1 mouse assessed as prevention of amastigote nest in heart administered daily for 14 days measured on day 45; type: functional, organism-based; method in brief: as §2
Trypanosoma cruzi [9] = test: Growth inhibition of Trypanosoma cruzi Tulahuen 2 epimastigote at 5 uM after 5 days; type: functional; set-up: Activity: scale not given: the % may be the effect or the level left; conditions: for inhibition of growth at 5 µM: Trypanosoma cruzi, Tulahuen 2, 120 h, read-out: GI
Mus musculus [10] = test: Toxicity in CD1 mouse assessed as decrease in weight respect to day zero at 450 mg/kg, po after 3 days; type: organism-based; set-up: dose 450 mg/kg, route oral; scale not given: the % may be the effect or the level left; conditions: in vivo, 72 h
Method in brief: (§3)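 Healthy 2-month-old female CD1 mice (20–22 g, 5–7 per group) received one dose. Oral doses of 450 or 300 mg/kg were given by intragastric syringe; i.p. doses of 300 or 150 mg/kg by injection. Drugs were suspended in saline:Tween 80 (4:1), and a vehicle-only control was included. Mice were weighed and observed daily for 3 days. Weight change is expressed as percent relative to day zero.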

Mus musculus [11] = test: Toxicity in CD1 mouse assessed as decrease in weight respect to day zero at 300 mg/kg, po after 3 days; type: organism-based; set-up: dose 300 mg/kg, route oral; scale not given: the % may be the effect or the level left; conditions: in vivo, 72 h; method in brief: as §3
Mus musculus [12] = test: Toxicity in CD1 mouse assessed as survival at 450 mg/kg, po after 3 days; type: organism-based; set-up: dose 450 mg/kg, route oral; conditions: in vivo, 72 h
Method in brief: (§4)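 Healthy 2-month-old female CD1 mice (20–22 g), groups of 5–7, given one oral dose by intragastric syringe or one i.p. injection. Compound suspended in saline:Tween 80 (4:1) with sonication just before dosing; vehicle-treated controls included. Weighed and observed daily over 3 days for skin, physical aspect, activity and faeces; survival recorded at day 3.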

Mus musculus [13] = test: Toxicity in CD1 mouse assessed as survival at 300 mg/kg, po after 3 days; type: organism-based; set-up: dose 300 mg/kg, route oral; conditions: in vivo, 72 h; method in brief: as §4
Mus musculus [14] = test: Toxicity in CD1 mouse assessed as decrease in weight respect to day zero at 150 mg/kg, ip after 3 days; type: organism-based; set-up: dose 150 mg/kg, route intraperitoneal; scale not given: the % may be the effect or the level left; conditions: in vivo, 72 h; method in brief: as §3
Mus musculus [15] = test: Toxicity in CD1 mouse assessed as survival at 300 mg/kg, ip after 3 days; type: organism-based; set-up: dose 300 mg/kg, route intraperitoneal; conditions: in vivo, 72 h; method in brief: as §4
Mus musculus [16] = test: Toxicity in CD1 mouse assessed as survival at 150 mg/kg, ip after 3 days; type: organism-based; set-up: dose 150 mg/kg, route intraperitoneal; conditions: in vivo, 72 h; method in brief: as §4
Mus musculus [17] = test: Toxicity in CD1 mouse liver at 300 mg/kg, ip after 3 days by histological study; type: organism-based; set-up: dose 300 mg/kg, route intraperitoneal; conditions: in vivo, 72 h; method in brief: as §1
Mus musculus [18] = test: Toxicity in CD1 mouse liver at 450 mg/kg, po after 3 days by histological study; type: organism-based; set-up: dose 450 mg/kg, route oral; conditions: in vivo, 72 h; method in brief: as §1
Mus musculus [19] = test: Toxicity in CD1 mouse intestine at 450 mg/kg, po after 3 days by histological study; type: organism-based; set-up: dose 450 mg/kg, route oral; conditions: in vivo, 72 h; method in brief: as §1
Mus musculus [20] = test: Toxicity in CD1 mouse intestine at 300 mg/kg, ip after 3 days by histological study; type: organism-based; set-up: dose 300 mg/kg, route intraperitoneal; conditions: in vivo, 72 h; method in brief: as §1
Mus musculus [21] = test: Toxicity in CD1 mouse kidney at 450 mg/kg, po after 3 days by histological study; type: organism-based; set-up: dose 450 mg/kg, route oral; conditions: in vivo, 72 h; method in brief: as §1
Mus musculus [22] = test: Toxicity in CD1 mouse kidney at 300 mg/kg, ip after 3 days by histological study; type: organism-based; set-up: dose 300 mg/kg, route intraperitoneal; conditions: in vivo, 72 h; method in brief: as §1
Mus musculus [23] = test: Toxicity in CD1 mouse assessed as increase in weight respect to day zero at 300 mg/kg, ip after 3 days; type: organism-based; set-up: dose 300 mg/kg, route intraperitoneal; conditions: in vivo, 72 h; method in brief: as §3
Mus musculus [24] = test: Toxicity in CD1 mouse assessed as leukocyte level at 450 mg/kg, po after 3 days; type: organism-based; set-up: dose 450 mg/kg, route oral; conditions: in vivo, 72 h
Method in brief: (§5)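 Healthy female CD1 mice (5–7 per group) received a single oral dose of 450 mg/kg or an i.p. dose of 300 mg/kg, with vehicle controls. On day 3 they were sacrificed under ether anaesthesia. Blood was drawn from the subclavian artery and kept at 0 °C in EDTA or heparin. Leukocytes, haemoglobin, haematocrit, GPT and GOT were measured within 24 h and compared with normal ranges.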

Mus musculus [25] = test: Toxicity in CD1 mouse assessed as leukocyte level at 300 mg/kg, ip after 3 days; type: organism-based; set-up: dose 300 mg/kg, route intraperitoneal; conditions: in vivo, 72 h; method in brief: as §5
Mus musculus [26] = test: Toxicity in CD1 mouse assessed as haemoglobin level at 450 mg/kg, po after 3 days; type: organism-based; set-up: dose 450 mg/kg, route oral; conditions: in vivo, 72 h; method in brief: as §5
Mus musculus [27] = test: Toxicity in CD1 mouse assessed as haemoglobin level at 300 mg/kg, ip after 3 days; type: organism-based; set-up: dose 300 mg/kg, route intraperitoneal; conditions: in vivo, 72 h; method in brief: as §5
Mus musculus [28] = test: Toxicity in CD1 mouse assessed as hematocrite level at 450 mg/kg, po after 3 days; type: organism-based; set-up: dose 450 mg/kg, route oral; conditions: in vivo, 72 h; method in brief: as §5
Mus musculus [29] = test: Toxicity in CD1 mouse assessed as glutamic-pyruvate transaminase level at 450 mg/kg, po after 3 days; type: organism-based; set-up: dose 450 mg/kg, route oral; conditions: in vivo, 72 h; method in brief: as §5
Mus musculus [30] = test: Toxicity in CD1 mouse assessed as glutamic-pyruvate transaminase level at 300 mg/kg, ip after 3 days; type: organism-based; set-up: dose 300 mg/kg, route intraperitoneal; conditions: in vivo, 72 h; method in brief: as §5
Mus musculus [31] = test: Toxicity in CD1 mouse assessed as glutamic-oxalacetate transaminase level at 450 mg/kg, po after 3 days; type: organism-based; set-up: dose 450 mg/kg, route oral; conditions: in vivo, 72 h; method in brief: as §5
Mus musculus [32] = test: Toxicity in CD1 mouse assessed as glutamic-oxalacetate transaminase level at 300 mg/kg, ip after 3 days; type: organism-based; set-up: dose 300 mg/kg, route intraperitoneal; conditions: in vivo, 72 h; method in brief: as §5
Mus musculus [33] = test: Toxicity in CD1 mouse assessed as hematocrite level at 300 mg/kg, ip after 3 days; type: organism-based; set-up: dose 300 mg/kg, route intraperitoneal; conditions: in vivo, 72 h; method in brief: as §5
Mus musculus [34] = test: Toxicity in CD1 mouse assessed as increase in weight respect to day zero at 450 mg/kg, po after 3 days; conditions: in vivo, 72 h

| Structure (SMILES) | Activity (Mus musculus [1]) | Activity (Mus musculus [2]) | Activity (Mus musculus [3]) | Activity (Mus musculus [4]) | Activity (Mus musculus [5]) | Activity (Mus musculus [6]) | Activity (Mus musculus [10]) | Activity (Mus musculus [12]) | Activity (Mus musculus [15]) | Activity (Mus musculus [17]) | Activity (Mus musculus [18]) | Activity (Mus musculus [19]) | Activity (Mus musculus [20]) | Activity (Mus musculus [21]) | Activity (Mus musculus [22]) | Activity (Mus musculus [23]) | Activity (Mus musculus [24]) | Activity (Mus musculus [25]) | Activity (Mus musculus [26]) | Activity (Mus musculus [27]) | also measured |
| --- | --- | --- | --- | --- | --- | --- | --- | --- | --- | --- | --- | --- | --- | --- | --- | --- | --- | --- | --- | --- | --- |
| COCCNC(=O)N/N=C/c1ccc([N+](=O)[O-])o1 | Non-toxic | Non-toxic | Non-toxic | Non-toxic | Non-toxic | Non-toxic | 0% | Non-toxic | Toxic | Toxic | Toxic | Non-toxic | Non-toxic | Toxic | Non-toxic | – | – | – | – | – | Activity (Trypanosoma cruzi [7]): Active; Activity (Trypanosoma cruzi [8]): Active; inhibition of growth at 5 µM (Trypanosoma cruzi [9]): 20%; Activity (Mus musculus [11]): 0%; Activity (Mus musculus [13]): Non-toxic; Activity (Mus musculus [14]): 1%; Activity (Mus musculus [16]): Non-toxic |
| CCCCCCNC(=O)/C=C/c1ccc([N+](=O)[O-])o1 | Toxic | Toxic | Toxic | Toxic | Non-toxic | Non-toxic | 0% | Non-toxic | Non-toxic | Toxic | Toxic | Non-toxic | Non-toxic | Non-toxic | Non-toxic | 2% | 86000 µL⁻¹ | 12100 µL⁻¹ | 11.5 g/dL | 11.3 g/dL | inhibition of growth at 5 µM (Trypanosoma cruzi [9]): 82%; Activity (Mus musculus [28]): 30.4%; Activity (Mus musculus [29]): 22.7 IU/L; Activity (Mus musculus [30]): 52.8 IU/L; Activity (Mus musculus [31]): 69.8 IU/L; Activity (Mus musculus [32]): 129 IU/L |
| CCCCCCOC(=O)N/N=C/C=C/c1ccc([N+](=O)[O-])o1 | Non-toxic | Non-toxic | Non-toxic | Non-toxic | Non-toxic | Non-toxic | – | Non-toxic | Non-toxic | Toxic | Toxic | Non-toxic | Non-toxic | Toxic | Non-toxic | 2% | 6600 µL⁻¹ | 5300 µL⁻¹ | 13.5 g/dL | 12 g/dL | Activity (Trypanosoma cruzi [7]): Active; Activity (Trypanosoma cruzi [8]): Active; Activity (Trypanosoma cruzi [9]): 86%; Activity (Mus musculus [28]): 42.1%; Activity (Mus musculus [33]): 22.9%; Activity (Mus musculus [29]): 42 IU/L; Activity (Mus musculus [30]): 33 IU/L; Activity (Mus musculus [31]): 164 IU/L; Activity (Mus musculus [32]): 172 IU/L; Activity (Mus musculus [34]): 2% |
| CCCCCCCCOC(=O)N/N=C/c1ccc([N+](=O)[O-])o1 | Non-toxic | Non-toxic | Non-toxic | Non-toxic | Non-toxic | Non-toxic | 11% | – | – | Toxic | Toxic | Non-toxic | Non-toxic | Non-toxic | Non-toxic | 4% | 6600 µL⁻¹ | 5300 µL⁻¹ | 11.9 g/dL | 13.8 g/dL | Activity (Trypanosoma cruzi [9]): 84%; Activity (Mus musculus [28]): 36.4%; Activity (Mus musculus [33]): 43.6%; Activity (Mus musculus [29]): 30 IU/L; Activity (Mus musculus [31]): 119 IU/L |
